Peptide text beside a SMILES is read from it.
Experiments:
BT‐20 = test: CellTiter‐Blue cell viability assay; type: cell-based, human; conditions: read-out: IC50 (µM) BT‐20, 24 h, peptide 0.01 to 100 µM, serum‐free medium
How it was run: (§1)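 Cells were seeded per mL as follows: BT‑20, SKBR3 and Hs68 at 1.5×10⁵; BT‑474 at 3.0×10⁵; MCF 10A at 4.0×10⁵; MDA‑MB‑231 at 1.0×10⁵. After 24 h, wells were PBS‑washed twice and exposed to test compound in complete serum‑free medium for 24 h at 37 °C, 5% CO₂. CellTiter‑Blue was added for 3 h and fluorescence read at 560/590 nm. Untreated cells set 100%, 1% Triton X‑100 set 0%. IC50 came from a log(inhibitor)–normalized response fit, using independent cultures on different days.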

[1] = system: human red blood cells (RBCs); test: Hemolytic activity; type: cell-based; conditions: 100 µM peptide, human RBCs 0.25% v/v in PBS pH 7.4, 24 h, 37 °C
How it was run: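 Blood spun 1000 g for 10 min at 4 °C and washed three times. RBCs held at 0.25% v/v in PBS pH 7.4 with a peptide series (0.01–100), 24 h at 37 °C with gentle agitation. After spinning 1000 g for 5 min at 4 °C, supernatant hemoglobin read at A415. PBS is 0% and 1% Triton X‐100 is 100%; melittin served as peptide control. % = (A − Aneg)/(Apos − Aneg) × 100.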

MCF 10A = test: CellTiter‐Blue cell viability assay; type: cell-based, human; conditions: read-out: IC50 (µM) MCF 10A, 24 h, peptide 0.01 to 100 µM, serum‐free medium
How it was run: as §1

MDA‐MB‐231 [2] = test: CellTiter‐Blue cell viability assay; type: cell-based, human; conditions: read-out: IC50 (µM) MDA‐MB‐231, 24 h, peptide 0.01 to 100 µM, serum‐free medium
How it was run: as §1

Hs68 = test: CellTiter‐Blue cell viability assay; type: cell-based, human; conditions: read-out: IC50 (µM) Hs68, 24 h, peptide 0.01 to 100 µM, serum‐free medium
How it was run: as §1

BT‐474 = test: CellTiter‐Blue cell viability assay; type: cell-based, human; conditions: read-out: IC50 (µM) BT‐474, 24 h, peptide 0.01 to 100 µM, serum‐free medium
How it was run: as §1

SKBR3 = test: CellTiter‐Blue cell viability assay; type: cell-based, human; conditions: read-out: IC50 (µM) SKBR3, 24 h, peptide 0.01 to 100 µM, serum‐free medium
How it was run: as §1

MDA‐MB‐231 [3] = test: Internalization of CF‐labeled peptide, flow cytometry and confocal microscopy; type: cell-based, human; conditions: CF‐labeled peptide 1 µM, flow cytometry
How it was run: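 Cells seeded 5.0 × 10⁴ per well for 24 h, then washed. Exposed to CF‐labelled peptide (final 1) for 15, 60, 360 and 1440 min at 37 °C, 5% CO₂. Collected and washed; 10 000 cells read by flow cytometry, with autofluorescence subtracted. Duplicates on three independent days.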

Molecule	IC50 (BT‐20)	H max (% hemolysis at the highest concentration tested) [1]	IC50 (MCF 10A)	IC50 (MDA‐MB‐231 [2])	IC50 (Hs68)	IC50 (BT‐474)	IC50 (SKBR3)	Fluorescence intensity decay with time, MDA‐MB‐231 (MDA‐MB‐231 [3])
C[C@H](NC(=O)[C@H](CCCCN)NC(=O)[C@H](Cc1ccc(O)cc1)NC(=O)[C@H](CCCCN)NC(=O)[C@H](CCCCN)NC(=O)[C@H](CCCCN)NC(=O)[C@H](Cc1ccc(O)cc1)NC(=O)[C@H](CCCNC(=N)N)NC(=O)[C@H](CCCCN)NC(=O)[C@@H](N)CCCCN)C(=O)N[C@@H](Cc1ccc(O)cc1)C(=O)N[C@@H](CCCCN)C(=O)N1CCC[C@H]1C(=O)N[C@@H](Cc1ccc(O)cc1)C(=O)N[C@@H](CCCCN)C(=O)N[C@@H](CCCCN)C(=O)N[C@@H](CCCCN)C(=O)N[C@@H](CCCCN)C(=O)N[C@@H](CCCCN)C(=O)N[C@@H](Cc1ccccc1)C(N)=O [vCPP0275] (H-KKRYKKKYKAYKPYKKKKKF-NH2)	44.8 ± 1.1 µM	14.6 ± 0.9%	> 100 µM	> 100 µM	> 100 µM	> 100 µM	34 ± 1 µM	
CC(C)C[C@H](NC(=O)CNC(=O)[C@H](CC(C)C)NC(=O)[C@H](CC(C)C)NC(=O)[C@H](CCC(N)=O)NC(=O)[C@H](CCCNC(=N)N)NC(=O)[C@H](CC(C)C)NC(=O)[C@@H](NC(=O)[C@H](CC(C)C)NC(=O)[C@H](CCCNC(=N)N)NC(=O)[C@@H](N)CCCNC(=N)N)[C@@H](C)O)C(=O)NCC(=O)N[C@@H](CO)C(=O)N[C@@H](CCCNC(=N)N)C(=O)N[C@@H](CCCNC(=N)N)C(=O)N[C@@H](CCCNC(=N)N)C(=O)N[C@@H](CCCNC(=N)N)C(=O)N[C@@H](CCCNC(=N)N)C(=O)N[C@@H](CO)C(=O)N[C@@H](CCCNC(=N)N)C(N)=O [vCPP0769] (H-RRLTLRQLLGLGSRRRRRSR-NH2)	3.5 ± 1.5 µM	56.2 ± 1.5%	55.4 ± 1.7 µM	9 ± 0.1 µM	53.4 ± 0.7 µM	37.5 ± 1.7 µM	21.1 ± 2 µM	
CF‐WRRRYRRWRRRRRWRRRPRR‐amide [CF‐vCPP2319]								decreases slowly during 24 h
